# Measured values as given in ChEMBL document CHEMBL2375313, “Synthesis, in vitro antitumor evaluation and DNA-binding study of novel tetrahydroquinolines and some derived tricyclic and tetracyclic ring systems” (Eur J Med Chem, 2013).
# Calls of active or inactive are those of the source. The calls are words filed in the database; no cut-off is given here.
# Columns and labels:
# HT-29 = experiment: Cytotoxicity against human HT-29 cells assessed as growth inhibition at 10 uM after 48 hrs by sulphorhodamine B assay; type: functional; settings: HT-29, 48 h, read-out: GI
# Method in brief: (§1)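 NCI-60 one-dose screen per the NCI Drug Evaluation Branch protocol. Cells given a single 10 µM concentration with 48 h continuous exposure. Growth estimated by sulphorhodamine B protein assay. Result expressed as percentage growth inhibition relative to untreated growth.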
# HCT-116 = experiment: Cytotoxicity against human HCT116 cells assessed as growth inhibition at 10 uM after 48 hrs by sulphorhodamine B assay; type: functional; settings: HCT-116, 48 h, read-out: GI; method in brief: as §1
# LOX IMVI = experiment: Cytotoxicity against human LOXIMVI cells assessed as growth inhibition at 10 uM after 48 hrs by sulphorhodamine B assay; type: functional; settings: read-out: GI; method in brief: as §1
# [1] = Binding affinity to DNA (unknown origin) at 5 mg/mL by RP-TLC plate analysis
# Method in brief: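 Reversed-phase C18 TLC plates pre-developed in methanol/water 8:2. Compound spotted at origin (5 mg/mL in methanol), then DNA (1 mg/mL in water/methanol 8:2) applied at the same spot. Plates developed in the same eluent; DNA located by anisaldehyde spray (blue). Ethidium bromide as positive control.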
# OVCAR-4 = experiment: Cytotoxicity against human OVCAR4 cells assessed as growth inhibition at 10 uM after 48 hrs by sulphorhodamine B assay; type: functional; settings: OVCAR-4, 48 h, read-out: GI; method in brief: as §1
# SNB-75 = experiment: Cytotoxicity against human SNB75 cells assessed as growth inhibition at 10 uM after 48 hrs by sulphorhodamine B assay; type: functional; settings: SNB-75, 48 h, read-out: GI; method in brief: as §1
# IGROV-1 = experiment: Cytotoxicity against human IGROV1 cells assessed as growth inhibition at 10 uM after 48 hrs by sulphorhodamine B assay; type: functional; settings: IGROV-1, 48 h, read-out: GI; method in brief: as §1
# MDA-MB-468 = experiment: Cytotoxicity against human MDA-MB-468 cells assessed as growth inhibition at 10 uM after 48 hrs by sulphorhodamine B assay; type: functional; settings: MDA-MB-468, 48 h, read-out: GI; method in brief: as §1
# OVCAR-5 = experiment: Cytotoxicity against human OVCAR5 cells assessed as growth inhibition at 10 uM after 48 hrs by sulphorhodamine B assay; type: functional; settings: OVCAR-5, 48 h, read-out: GI; method in brief: as §1
# NCI-H23 = experiment: Cytotoxicity against human NCI-H23 cells assessed as growth inhibition at 10 uM after 48 hrs by sulphorhodamine B assay; type: functional; settings: NCI-H23, 48 h, read-out: GI; method in brief: as §1
# [2] = Cytotoxicity against human melanoma cells after 48 hrs by sulphorhodamine B assay; type: functional; settings: Melanoma cell
# [3] = Cytotoxicity against human renal cancer cells after 48 hrs by sulphorhodamine B assay; type: functional; settings: Cancer cell lines
# [4] = Cytotoxicity against human ovarian cancer cells after 48 hrs by sulphorhodamine B assay; type: functional; settings: Cancer cell lines
# [5] = Cytotoxicity against human breast cancer cells after 48 hrs by sulphorhodamine B assay; type: functional; settings: Cancer cell lines
# [6] = Cytotoxicity against human non-small cell lung cancer cells after 48 hrs by sulphorhodamine B assay; type: functional; settings: Cancer cell lines
# [7] = Cytotoxicity against human prostate cancer cells after 48 hrs by sulphorhodamine B assay; type: functional; settings: Cancer cell lines
# [8] = Cytotoxicity against human CNS cancer cells after 48 hrs by sulphorhodamine B assay; type: functional; settings: Cancer cell lines
# [9] = Cytotoxicity against human leukemia cells after 48 hrs by sulphorhodamine B assay; type: functional; settings: Leukemia cell
# [10] = Cytotoxicity against human colon cancer cells after 48 hrs by sulphorhodamine B assay; type: functional; settings: Cancer cell lines
# [11] = read-out: LC50 (the source's name)
compound,measurement,setting,value
CCSc1nc(N)c2c(-c3ccc(Cl)cc3)c3c(nc2n1)C(C)CCC3 (configuration not stated),inhibition of growth at 10 µM,HT-29,27.7%
same,inhibition of growth at 10 µM,HCT-116,18.8%
same,inhibition of growth at 10 µM,LOX IMVI,< 10%
same,Activity,[1],Active
same,inhibition of growth at 10 µM,OVCAR-4,26.8%
same,inhibition of growth at 10 µM,SNB-75,33%
same,inhibition of growth at 10 µM,IGROV-1,39%
same,inhibition of growth at 10 µM,MDA-MB-468,30.8%
same,inhibition of growth at 10 µM,OVCAR-5,12.3%
same,inhibition of growth at 10 µM,NCI-H23,15.3%
CC1CCCc2c1nc1nc(SCC(=O)c3ccccc3)nc(N)c1c2-c1ccc(Cl)cc1 (configuration not stated),GI50,[2],58 µM
same,TGI,[2],> 100 µM
same,CC50,[2]; [11],> 100 µM
same,GI50,[3],51.8 µM
same,LC50,[3],> 100 µM
same,TGI,[3],> 100 µM
same,GI50,[4],80.6 µM
same,TGI,[4],95.5 µM
same,CC50,[4]; [11],> 100 µM
same,GI50,[5],79.3 µM
same,TGI,[5],89.6 µM
same,CC50,[5]; [11],> 100 µM
same,inhibition of growth at 10 µM,HT-29,21.5%
same,inhibition of growth at 10 µM,HCT-116,38.4%
same,inhibition of growth at 10 µM,LOX IMVI,14.6%
same,GI50,[6],46.1 µM
same,TGI,[6],> 100 µM
same,CC50,[6]; [11],> 100 µM
same,Activity,[1],Active
same,inhibition of growth at 10 µM,OVCAR-4,20%
same,GI50,[7],75.5 µM
same,LC50,[7],> 100 µM
same,TGI,[7],> 100 µM
same,GI50,[8],62.3 µM
same,LC50,[8],> 100 µM
same,TGI,[8],84.1 µM
same,GI50,[9],34.7 µM
same,LC50,[9],93.3 µM
same,TGI,[9],65.1 µM
same,inhibition of growth at 10 µM,SNB-75,< 10%
same,inhibition of growth at 10 µM,IGROV-1,< 10%
same,inhibition of growth at 10 µM,MDA-MB-468,22.9%
same,GI50,[10],> 100 µM
same,TGI,[10],86.5 µM
same,CC50,[10]; [11],> 100 µM
same,inhibition of growth at 10 µM,OVCAR-5,10%
same,inhibition of growth at 10 µM,NCI-H23,24.7%
